Screens: PubChem, several laboratories
This is a sample that favours compounds with a hit; in the whole collection about 1.6% have one here.
ABCB1 inh: inhibitors of human ABCB1 transporter, ABCG2 counter-screen; 190,000 compounds, 0.067% hits; CCRF-Adr cells, JC-1 efflux, flow cytometry; inhibition, % at 6.6 µM; in the data active means inhibition above about 40%;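 further: 0% = vehicle and 100% = reference inhibitor; higher value means more JC-1 retained so stronger ABCB1 efflux block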
Diaph act CS: counter-screen for diaphorase-based assays: diaphorase activators and chemical reducers. 190,000 compounds, 0.005% hits. Diaphorase/resazurin coupled assay, resorufin fluorescence, 16 min; hits give high values; 1 = vehicle wells, 0 = NADH-free wells. activation factor at 20 µM;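 active means diaphorase activity raised at least twofold by the compound at 20 µM; inactive means activation factor below 2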
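Material: purified diaphorase enzyme from Clostridium kluyveri / Medium: HEPES pH 7.4 buffer with MgCl2 and Tween 20 / Schedule: enzyme reaction of 16 min at room temperature / Measured by: resorufin fluorescence, excitation 544 nm, emission 590 nm / Evaluation: rise in resorufin formation, marking diaphorase activation or chemical reduction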
Diaph inh CS: counter-screen for diaphorase-based assays: diaphorase inhibitors and chemical oxidizers; diaphorase resazurin-to-resorufin fluorescence, NADH, 16 min; bacterial (C. kluyveri) enzyme, not human; inhibition, % at 20 µM; 190,000 compounds, 0.69% hits;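 active means primary screen inhibition at 20 µM above a set limit, cut at about 50% in these data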;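 further: plate controls were DMSO with full reaction for no effect and wells lacking NADH for full effect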
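Assay system: diaphorase enzyme from Clostridium kluyveri; Input: enzyme working solution with 0.14 U/mL diaphorase; Timing: 16 min at room temperature; Technique: resorufin fluorescence, excitation 544 nm, emission 590 nm; Benchmarks: positive control minus NADH, DMSO neutral control.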
ABCG2 inh: blocks JC-1 efflux by human ABCG2 transporter; Q9UNQ0; IgMXP3 cells, flow cytometry; inhibition, % at 6.6 µM; 190,000 compounds, 0.1% hits; AID 1325;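 active means inhibition above 80%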;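 further: 0% = DMSO and 100% = nicardipine control wells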
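Times: 10 min at 25 °C | Test system: Two drug-resistant human cell lines, ABCG2 and ABCB1 | Quantity: 3 million cells/mL final, two lines in 1:1 ratio | Signal: Flow cytometry, 530 nm JC-1 signal | Dosing: Compound at 6.6 µM | Controls: Nicardipine and DMSO wells | Reagent: JC-1 as fluorescent efflux pump substrate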
p47phox inh: p47phox (human) inhibition | 220,000 compounds, 0.53% hits | inhibition, % at 24.7 µM | P14598 | AID 1274 | p47phox/p22phox peptide binding, fluorescence polarization, 2 h;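 active means inhibition above about 30%, limit read from the data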;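 further: 0% = p47phox with labelled peptide and 100% = labelled peptide alone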
Efa HMGR inh: inhibitors of class II HMG-CoA reductase from Enterococcus faecalis. purified E. faecalis HMGR, NADPH absorbance 340 nm kinetic. inhibition, % at 10 µM. 190,000 compounds, 0.41% hits;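 active means inhibition above a set limit, the median over all tested compounds plus 3 SD, cut at about 9.5% in these data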;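 further: enzyme runs in reverse so mevalonate oxidation gives rising NADPH absorbance; 0% = complete reaction with DMSO and 100% = background rate lacking mevalonate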
Starred values were filed as active, the others as inactive; / = no result given; ! = not active in a repeat.

SMILES | ABCB1 inh | Diaph act CS | Diaph inh CS | ABCG2 inh | p47phox inh | Efa HMGR inh
COC(=O)c1ccc2c(=O)n(Cc3ccco3)c(SCC(=O)Nc3cc(C)on3)nc2c1 | 1 | 1 | 4 | 4 | 0 | -3
CCc1n[nH]c(=O)n1Cn1c(CC)n[nH]c1=O | -2 | 0.9 | 6 | -3 | 37* | -1
COc1ccc(CCNC(=O)CCNS(=O)(=O)c2ccc3c(c2)CCN3C(C)=O)cc1OC | 1 | 0.9 | 12 | -6 | -3 | 1
CCOC(=O)C1=C(Cn2cnc3ccccc32)NC(=O)NC1c1cc(C)ccc1C (stereo unspecified) | 1 | 0.9 | 15 | 10 | -66 | -6
CCOc1ccc(N(CC(=O)NCc2ccccc2OC)S(C)(=O)=O)cc1 | 1 | 1 | -3 | 1 | -17 | -6
Cc1ccc2cc3c(N)c4c(C)ccc(C)c4nc3nc2c1 | 0 | 1.2 | -16 | 3 | 31* | -10
Cc1cccc(/C=N\Nc2cn[nH]c(=O)c2Cl)c1 | 1 | 0.9 | 12 | 10 | -12 | -6
CCNc1ccc(Br)cc(C(=O)/C=C/c2c(Cl)cccc2Cl)c1=O | 0 | 0.6 | 44 | -1 | -5 | 0
CCOc1cc(N2CCOCC2)c(OCC)cc1NC1=NCCCCC1 | 0 | 0.7 | 35 | 1 | 60* | 1
Cc1[nH]c2c(ccc3ccccc32)c1C1C(CCN)C1(C)C (stereo unspecified) | 0 | 1.1 | -8 | 1 | 60* | 2
COc1ccc(CN2CCC(CO)(Cc3ccccc3C(F)(F)F)CC2)c(F)c1 | 1 | 0.9 | 11 | 2 | -3 | 10*
CCc1ccc2[nH]c(O)c(N=NC3=NC(=O)CS3)c2c1 | / | / | / | / | -26 | /
COc1ccc(N2C(=O)CCC(C(=O)NCc3cccnc3)C2c2ccc(OC)c(OC)c2)cc1 (stereo unspecified) | 0 | 1 | 5 | 0 | 200* | -2
CCC(C(=O)Nc1ccccc1)c1ccccc1 (stereo unspecified) | / | 1 | -1 | 173* | 6 | -2
O=C(NCCc1ccncc1)Nc1cccc(Cl)c1 | 0 | 0.9 | 9 | 2 | -5 | -2
O=Cc1ccc(O)c(O)c1 | 1 | 0.6 | 44 | 4 | 2 | -7
COc1cc(C(=O)OCC(=O)NCc2ccccc2)cc(NC(=O)c2ccco2)c1OC | 1 | 1 | 3 | 7 | 10 | -2
COCCn1c(=O)[nH]c(=O)c2c1nc(-c1ccc(-c3ccc(Cl)cc3[N+](=O)[O-])o1)n2Cc1ccccc1 | -1 | 0.6 | 42 | -5 | -19 | 4
CCOC(=O)N1CCN(C(=O)c2ccc(-n3c(C)ccc3C)cc2)CC1 | 0 | 0.9 | 12 | 37 | -10 | -1
CCC(C(=O)Nc1ccccc1-c1ccccc1)c1ccccc1 (stereo unspecified) | 1 | 0.9 | 10 | 6 | -10 | -6
CC(=O)c1ccc(NC(=O)CC2Nc3cccc4cccc(c34)NC2=O)cc1 (stereo unspecified) | -1 | 0.2 | 84* | -6 | -1 | 3
COC(=O)N1CCN(CCc2ccccc2)CC1 | 1 | 1 | -4 | 11 | 6 | 13*
CCN1CCN(Cc2ccc(NC(=O)c3cc(NC(=O)c4cncc(-c5ccc(C#N)cc5)c4)cc(OC)c3)cc2C(F)(F)F)CC1 | / | / | / | / | 69* | /
COc1ccc(NC(=O)N(Cc2cc3cc(OC)ccc3[nH]c2=O)CC2CCCO2)cc1 (stereo unspecified) | 2 | 1 | -1 | 7 | 0 | -3
c1ccc2c(-c3c[nH]c4ccccc34)c3ccccc3nc2c1 | 1 | 0.7 | 33 | 24 | -16 | -1
SMILES | ABCB1 inh | Diaph act CS | Diaph inh CS | ABCG2 inh | p47phox inh | Efa HMGR inh
CCCCN1C(=O)/C(=C/C=C2\SCCN2C)SC1=S | 2 | 0.7 | 27 | 8 | 54* | -7
Cc1ccc(-n2c3nc(=O)[nH]c(=O)c-3cc3cc([N+](=O)[O-])ccc32)cc1 | 0 | 0.3 | 74* | 3 | -8 | -4
CCOC(=O)C1=C(O)/C(=C/c2ccc(OCC(=O)O)c(OCC)c2)SC1=Nc1ccccc1 | 0 | 0.8 | 19 | 0 | -47 | -7
CN(C)CCOC(c1ccccc1)c1ccccc1 | 1 | 0.9 | 14 | 8 | 1 | 18*!
COc1ccc(CCN2C(=O)CC(C(N)=O)SC2=Nc2ccccc2)cc1 (stereo unspecified) | / | / | / | / | 1 | /
O=C(COC(=O)c1ccccc1)NCC1CCCO1 (stereo unspecified) | 1 | 1.1 | -7 | 5 | 8 | 3
COc1ccc(OC)c(NC(=O)c2ccc(CN3CCOCC3)cc2)c1 | 1 | 0.9 | 11 | 5 | 2 | -4
COc1ccccc1CNCc1cc(Br)ccc1OC | 1 | 0.9 | 11 | 15 | 4 | 1
CCOc1ccccc1N1CC(C(=O)Nc2ccc3c(c2)OCCO3)CC1=O (stereo unspecified) | 0 | 0.9 | 5 | 0 | -14 | 12*
CC(C(=O)Nc1nc2ccccc2[nH]1)N1C(=O)C2CC=CCC2C1=O (stereo unspecified) | 0 | 0.9 | 8 | 2 | 1 | -1
CSc1nnc(Cc2ccc3c(c2)OCO3)o1 | 0 | 0.9 | 11 | 0 | -3 | 1
COCC(=O)Nc1ccc2nc3n(c(=O)c2c1)CCCCC3 | / | / | / | / | 1 | /
CC(Sc1cccc[n+]1[O-])C(=O)Nc1ccc([N+](=O)[O-])cc1Cl (stereo unspecified) | 0 | 1.1 | -9 | 2 | 3 | -4
Cc1ccc(C(=O)NC2(C(Cl)Cl)N=C(c3ccccc3)N=C2N)cc1 (stereo unspecified) | 0 | 0.9 | 8 | 0 | -8 | 9.7*
CC(C)(C)C(=O)N1CCC[C@H]1C(O)(c1ccccc1)c1ccccc1 | 0 | 1.1 | -9 | 1 | -2 | 14*
Cc1c(-c2nnnn2-c2ccc(F)cc2)cnc2cc3c(cc12)OCO3 | 0 | 0.9 | 14 | 2 | 3 | 0
N#CC(C#N)=c1ccc2c(c1)N1C3=C(CCCC3)CC3CCCCC31N=2 (stereo unspecified) | 8 | 0.2 | 76* | 9 | 8 | -2
CCc1ccc(NC(=O)CC2C(=O)Nc3c2c(=O)n(C)c(=O)n3C)cc1 (stereo unspecified) | 0 | 1 | 5 | 0 | -2 | 12*
N#Cc1nc(COc2ccc(F)cc2)oc1N1CCC(Cc2ccccc2)CC1 | 1 | 0.9 | 9 | 4 | 50* | 0
CCn1c(SCC(=O)Nc2nnc(C)s2)nnc1-c1ccco1 | 0 | 0.9 | 10 | 2 | -4 | -5
OCCCCCNc1ncnc2ccccc12 | 0 | 0.9 | 9 | 3 | -9 | -9
O=C(O)CC/C(=N/Nc1ncc(C(F)(F)F)cc1Cl)C(=O)O | 0 | 0.5 | 53* | 1 | 1 | -2
NC(=O)c1ccsc1NC(=O)c1nc(-c2ccccc2)n(-c2ccccc2)n1 | 0 | 0.8 | 22 | 0 | -30 | -10
Cn1c(O)c(N=NC(=O)c2cc(-c3cccs3)nc3ccccc23)c2ccccc21 | 1 | 0.8 | 17 | 3 | -12 | 2
